ChEMBL document CHEMBL1138440, “Phosphorous acid analogs of novel P2-P4 macrocycles as inhibitors of HCV-NS3 protease” (Bioorg Med Chem Lett, 2009)

Legend:
[1] = tested on: Hepatitis C virus; test: Inhibition of HCV genotype 1b NS3/4A protease; set-up: species or system Hepatitis C virus subtype 1b
In short: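 Full-length HCV NS3/4A protease; inhibition reported as Ki. Mean of at least three independent experiments.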

[2] = tested on: Hepatitis C virus; test: Antiviral activity against HCV infected in human HuH7 cells by subgenomic replication assay in presence of 50% normal human serum; assay type: functional, organism-based, Hepacivirus hominis, Huh-7
In short: (§1)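 HCV replicon replication assay in Huh-7 cells; EC50 is the concentration giving 50% inhibition of replication. Run with 10% fetal calf serum (low serum) or 50% normal human serum (to gauge protein binding). Mean of at least three independent experiments.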

[3] = tested on: Hepatitis C virus; test: Antiviral activity against HCV infected in human HuH7 cells by subgenomic replication assay in presence of 10% fetal calf serum; assay type: functional, organism-based, Hepacivirus hominis; conditions: Huh-7; in short: as §1

Row | SMILES | EC50 [3] | Ki [1] | EC50 ([2]; Hepatitis C virus, Huh-7) | EC50 ([2]; huh-7)
1 | C=C[C@H]1C[C@]1(NC(=O)[C@@H]1C[C@@H]2CN1C(=O)[C@H](C(C)(C)C)NC(=O)OCC(C)(C)CCCCc1cccc3c1CN(C3)C(=O)O2)C(=O)O | – | 2800 nM | – | –
2 | C=CC1CC1(NC(=O)[C@@H]1C[C@@H]2CN1C(=O)[C@H](C(C)(C)C)NC(=O)OCC(C)(C)CCCCc1cccc3c1CN(C3)C(=O)O2)P(=O)(OCC)OCC (stereo in doubt) | – | 2900 nM | – | 20 µM
3 | C=CC1CC1(NC(=O)[C@@H]1C[C@@H]2CN1C(=O)[C@H](C(C)(C)C)NC(=O)OCC(C)(C)CCCCc1cccc3c1CN(C3)C(=O)O2)P(=O)(O)O (mixture of isomers) | – | 16 nM | – | –

Second part, led by results:

Row | EC50 [3] | SMILES | Ki [1] | EC50 ([2]; Hepatitis C virus, Huh-7) | EC50 ([2]; huh-7)
4 | 660 nM | C=CC1CC1(NC(=O)[C@@H]1C[C@@H]2CN1C(=O)[C@H](C(C)(C)C)NC(=O)OCC(C)(C)CCCCc1cccc3c1CN(C3)C(=O)O2)P(=O)(O)OCC (mixture of isomers) | 70 nM | 2.4 µM | –
5 | 20000 nM | C=CC1CC1(NC(=O)[C@@H]1C[C@@H]2CN1C(=O)[C@H](C(C)(C)C)NC(=O)OCC(C)(C)CCCCc1cccc3c1CN(C3)C(=O)O2)P(=O)(OCC)OCC (single isomer, unassigned) | – | 15 µM | –
6 | 500 nM | C=CC1CC1(NC(=O)[C@@H]1C[C@@H]2CN1C(=O)[C@H](C(C)(C)C)NC(=O)OCC(C)(C)CCCCc1cccc3c1CN(C3)C(=O)O2)P(C)(=O)O (mixture of isomers) | 2 nM | 0.25 µM | –
